From ChEMBL document CHEMBL1148410, “Antitumor agents. 3. Design, synthesis, and biological evaluation of new pyridoisoquinolindione and dihydrothienoquinolindione derivatives with potent cytotoxic activity” (J Med Chem, 2004)
*1 amine or outer side, *2 acyl side, *3 side chain or, on linkers, in order; H or OH if unused. Where a SMILES comes first, the peptide text is derived from it. Bridges are numbered along the chain shown (N, C = ends). Roman numbers before positions name the chains, in order. [ ]: non-standard residue; d: D form. Actinocin(1to9) = Cc1c2oc3c(C)ccc(C(=O)[*:2])c3nc-2c(C(=O)[*:1])c(N)c1=O; NMeV = CN[C@H](C(=O)O)C(C)C; Sar = CNCC(=O)O

Columns and labels:
[1] = test system: SK-MES-1; assay: Concentration required to reduce proliferation of human lung squamous carcinoma (SKMES-1) cell line by 50% as determined by the MTT method; assay type: functional, cell-based
In short: (§1)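 Solid-tumour-derived cells (and fibroblasts) were seeded in exponential growth at 5×10^4 cells/mL and allowed to adhere for 16 h before serial drug dilutions were added (DMSO stock 200 μM, diluted in medium). MTT viability was read 4 days later. Untreated controls went through at least three rounds of multiplication. IC50 came from linear regression of % growth versus untreated control, mean of three independent determinations.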

[2] = test system: CCRF-SB; assay: Concentration required to reduce proliferation of human acute B-lymphoblastic (CCRF-SB) cell line by 50% as determined by the MTT method; assay type: functional, cell-based
In short: (§2)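 Leukemia/lymphoma cells grown in RPMI 1640 with 10% FCS, 37 °C, humidified 5% CO2. Compounds were dissolved in DMSO (200 μM initial) and serially diluted in medium. Exponentially growing cells were resuspended at 1×10^5 cells/mL with the drug dilutions. Viability was read by MTT after 96 h at 37 °C. Growth was taken as % of untreated controls, and IC50 came from linear regression. Values are the mean of three independent determinations.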

[3] = test system: DU-145; assay: Concentration required to reduce proliferation of human prostate carcinoma (DU-145) cell line by 50% as determined by the MTT method; assay type: functional, cell-based; in short: as §1
[4] = test system: MCF7; assay: Concentration required to reduce proliferation of human breast adenocarcinoma (MCF-7) cell line by 50% as determined by the MTT method; assay type: functional, cell-based; in short: as §1
[5] = test system: WIL2-NS; assay: Concentration required to reduce proliferation of human splenic B-lymphoblastoid (Wil2-NS) cell line by 50% as determined by the MTT method; assay type: functional, cell-based; in short: as §2
[6] = test system: HepG2; assay: Concentration required to reduce proliferation of human hepatocellular carcinoma (HepG-2) cell line by 50% as determined by the MTT method; assay type: functional, cell-based; in short: as §1
[7] = test system: CCRF-CEM; assay: Concentration required to reduce proliferation of CD4+ human acuteT-lymphoblastic leukemia (CCRF-CEM) cell line by 50% as determined by the MTT method; assay type: functional, cell-based; in short: as §2
[8] = test system: CRL-7065 cell line; assay: Concentration required to reduce proliferation of human foreskin fibroblasts (CRL7065) cell line by 50% as determined by the MTT method; assay type: functional, cell-based; in short: as §1
[9] = test system: SK-MEL-28; assay: Concentration required to reduce proliferation of human melanoma (SKMEL-28) cell line by 50% as determined by the MTT method; assay type: functional, cell-based; in short: as §1
[10] = test system: MT4; assay: Concentration required to reduce proliferation of CD4+ human acute T-lymphoblastic leukemia (MT-4) cell line by 50% as determined by the MTT method; assay type: functional, cell-based; in short: as §2
[11] = test system: KB; assay: Concentration required to reduce proliferation of KB human nasopharyngeal carcinoma (KBWT) cell line by 50% as determined by the MTT method; assay type: functional, cell-based
In short: (§3)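 Adherent cultures were seeded at 5×10^4 cells/mL, attached for 16 h, then exposed to serial drug dilutions. MTT viability was read after 4 days, with controls completing at least three doublings. IC50 came from linear regression, mean ±SD of three independent determinations.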

[12] = test system: KB; assay: Concentration required to reduce proliferation of KB subclones passaged in the presence of etoposide 7 uM (KB7D) cell line by 50% as determined by the MTT method; assay type: functional, cell-based; conditions: Homo sapiens; in short: as §3
[13] = test system: KB; assay: Concentration required to reduce proliferation of KB subclones passaged in the presence of doxorubicin 0.09 uM (KBMDR) cell line by 50% as determined by the MTT method; assay type: functional, cell-based; conditions: Homo sapiens; in short: as §3
[14] = test system: KB; assay: Concentration required to reduce proliferation of KB subclones passaged in the presence of vincristine 0.02 uM (KBV20C) cell line by 50% as determined by the MTT method; conditions: Homo sapiens

Compound | IC50 [1] | IC50 [2] | IC50 [3] | IC50 [4] | IC50 [6] | IC50 [7] | IC50 [9] | IC50 [11] | IC50 [12] | IC50 [13] | IC50 [14] | IC50 [5] | IC50 [8] | IC50 [10]
CCOC(=O)C1=CC2C(=O)c3ncccc3C(=O)C2C(c2ccc(N(C)C)cc2)=N1 (configuration not stated) | 1000 nM | 900 nM | 1000 nM | 1000 nM | 900 nM | 1200 nM | 900 nM | – | – | – | – | 1400 nM | – | 900 nM
CCOC(=O)C1(N)CSC2=C1C(=O)c1ncccc1C2=O (configuration not stated) | 100 nM | 10 nM | 80 nM | 200 nM | 600 nM | 70 nM | 200 nM | – | – | – | – | 60 nM | 90 nM | 20 nM
CCOC(=O)C1=CC2C(=O)c3cccnc3C(=O)C2C(c2ccccc2)=N1 (configuration not stated) | 300 nM | 600 nM | 1000 nM | 300 nM | 1000 nM | 700 nM | 800 nM | – | – | – | – | 1000 nM | – | 700 nM
CCOC(=O)C1(N)CSC2=C1C(=O)c1cccnc1C2=O (configuration not stated) | 900 nM | 600 nM | 1200 nM | 500 nM | 500 nM | 2000 nM | 1100 nM | – | – | – | – | 3100 nM | 1700 nM | 500 nM
CCOC(=O)C1=CC2C(=O)c3ncccc3C(=O)C2C(c2ccc(OC)cc2)=N1 (configuration not stated) | 1600 nM | 100 nM | 1500 nM | 1500 nM | 1000 nM | 100 nM | 300 nM | – | – | – | – | 90 nM | – | 400 nM
CCOC(=O)C1=CC2C(=O)c3ncccc3C(=O)C2C(c2ccccc2)=N1 (configuration not stated) | 500 nM | 10 nM | 1500 nM | 500 nM | 2000 nM | 200 nM | 800 nM | – | – | – | – | 20 nM | – | 15 nM
Cc1c2oc3c(C)ccc(C(=O)N[C@@H]4C(=O)N[C@H](C(C)C)C(=O)N5CCC[C@H]5C(=O)N(C)CC(=O)N(C)[C@@H](C(C)C)C(=O)O[C@@H]4C)c3nc-2c(C(=O)N[C@@H]2C(=O)N[C@H](C(C)C)C(=O)N3CCC[C@H]3C(=O)N(C)CC(=O)N(C)[C@@H](C(C)C)C(=O)O[C@@H]2C)c(N)c1=O [DACTINOMYCIN] (I: T[dV]P[Sar][NMeV] / II: T[dV]P[Sar][NMeV]; ester I:1-I:C, II:1-II:C; linker I:N-II:N via Actinocin(1to9)) | – | – | – | – | – | – | – | 4 nM | 200 nM | 200 nM | 50 nM | – | – | –
COc1cc([C@@H]2c3cc4c(cc3[C@@H](O[C@@H]3O[C@@H]5CO[C@@H](C)O[C@H]5[C@H](O)[C@H]3O)[C@H]3COC(=O)[C@H]23)OCO4)cc(OC)c1O [ETOPOSIDE] | – | – | – | – | – | – | – | 800 nM | > 20000 nM | > 20000 nM | 2400 nM | – | – | –
CC[C@]1(O)C[C@H]2CN(CCc3c([nH]c4ccccc34)[C@@](C(=O)OC)(c3cc4c(cc3OC)N(C=O)[C@H]3[C@@](O)(C(=O)OC)[C@H](OC(C)=O)[C@]5(CC)C=CCN6CC[C@]43[C@@H]65)C2)C1 [VINCRISTINE] | – | – | – | – | – | – | – | 4 nM | – | 1000 nM | 200 nM | – | – | –

More lines, main results first:

IC50 [1] | IC50 [2] | IC50 [3] | IC50 [4] | IC50 [6] | IC50 [7] | IC50 [9] | IC50 [11] | IC50 [12] | IC50 [13] | IC50 [14] | Compound | IC50 [5] | IC50 [8] | IC50 [10]
1000 nM | 90 nM | 1000 nM | 1000 nM | 900 nM | 20 nM | 200 nM | – | – | – | – | CCOC(=O)C1=CC2C(=O)c3ncccc3C(=O)C2C(c2ccc(C)cc2)=N1 (configuration not stated) | 30 nM | 70 nM | 300 nM
1200 nM | 900 nM | 1500 nM | 900 nM | 2000 nM | 1500 nM | 1000 nM | – | – | – | – | CCOC(=O)C1=CC2C(=O)c3cccnc3C(=O)C2C(c2ccc(OC)cc2)=N1 (configuration not stated) | 2100 nM | 1500 nM | 1000 nM
500 nM | 700 nM | 1500 nM | 500 nM | 2000 nM | 800 nM | 800 nM | – | – | – | – | CCOC(=O)C1=CC2C(=O)c3cccnc3C(=O)C2C(c2ccc(Cl)cc2)=N1 (configuration not stated) | 2000 nM | 900 nM | 700 nM
1800 nM | 2200 nM | 1900 nM | 1600 nM | 2200 nM | 2300 nM | 1900 nM | – | – | – | – | CCOC(=O)C1=CC2C(=O)c3cccnc3C(=O)C2C(c2ccc(N(C)C)cc2)=N1 (configuration not stated) | 2500 nM | – | 2000 nM
500 nM | 800 nM | 1300 nM | 600 nM | 2300 nM | 1300 nM | 900 nM | – | – | – | – | CCOC(=O)C1=CC2C(=O)c3cccnc3C(=O)C2C(c2ccc(Br)cc2)=N1 (configuration not stated) | 2100 nM | 1300 nM | 700 nM
10 nM | 2 nM | 10 nM | 80 nM | 70 nM | 50 nM | 1 nM | 80 nM | 400 nM | 300 nM | 200 nM | CCOC(=O)C1=CC2C(=O)c3ncccc3C(=O)C2C(c2ccc([N+](=O)[O-])cc2)=N1 (configuration not stated) | 1 nM | – | 1 nM
1200 nM | 1000 nM | 1900 nM | 1600 nM | 1900 nM | 1000 nM | 1300 nM | – | – | – | – | CCOC(=O)C1=CC2C(=O)c3cccnc3C(=O)C2C(c2ccc(C)cc2)=N1 (configuration not stated) | 2500 nM | – | 1000 nM
50 nM | 7 nM | 30 nM | 300 nM | 400 nM | 150 nM | 200 nM | – | – | – | – | CCOC(=O)C1=CC2C(=O)c3ncccc3C(=O)C2C(c2ccc(Cl)cc2)=N1 (configuration not stated) | 10 nM | 40 nM | 6 nM
90 nM | 10 nM | 50 nM | 200 nM | 300 nM | 200 nM | 200 nM | – | – | – | – | CCOC(=O)C1=CC2C(=O)c3ncccc3C(=O)C2C(c2ccc(Br)cc2)=N1 (configuration not stated) | 20 nM | 50 nM | 10 nM
80 nM | 15 nM | 100 nM | 200 nM | 500 nM | 230 nM | 200 nM | – | – | – | – | CCOC(=O)C1=CC2C(=O)c3cccnc3C(=O)C2C(c2ccc([N+](=O)[O-])cc2)=N1 (configuration not stated) | 30 nM | – | 10 nM
